Legend:
[1] = tested on: Rat; assay: concentration in plasma after dosing; settings: dosed: Glyoxylic acid monohydrate, 50 mg/kg, iv, Female, Harlan Sprague Dawley
[2] = tested on: Rat; assay: concentration in plasma after dosing; settings: 14 min; dosed: Glyoxylic acid monohydrate; 50 mg/kg; iv; Female; Harlan Sprague Dawley
[3] = tested on: Rat; assay: concentration in plasma after dosing; settings: 11 min; dosed: Glyoxylic acid monohydrate; 50 mg/kg; iv; Female; Harlan Sprague Dawley
[4] = tested on: Rat; assay: concentration in plasma after dosing; settings: dosed: Glyoxylic acid monohydrate, 50 mg/kg, iv, Female, Harlan Sprague Dawley; remark: listed apart in the source
[5] = tested on: Rat; assay: concentration in plasma after dosing; settings: dosed: Glyoxylic acid monohydrate, 50 mg/kg, iv, Female, Harlan Sprague Dawley; remark: listed apart in the source
[6] = tested on: Rat; assay: concentration in plasma after dosing; settings: dosed: Glyoxylic acid monohydrate, 50 mg/kg, iv, Female, Harlan Sprague Dawley; remark: listed apart in the source
[7] = tested on: Rat; assay: concentration in plasma after dosing; settings: dosed: Glyoxylic acid monohydrate, 50 mg/kg, iv, Male, Harlan Sprague Dawley
[8] = tested on: Rat; assay: concentration in plasma after dosing; settings: dosed: Glyoxylic acid monohydrate, 50 mg/kg, iv, Male, Harlan Sprague Dawley; remark: listed apart in the source
[9] = tested on: Rat; assay: concentration in plasma after dosing; settings: dosed: Glyoxylic acid monohydrate, 50 mg/kg, iv, Female, Harlan Sprague Dawley; remark: listed apart in the source
[10] = tested on: Rat; assay: concentration in plasma after dosing; settings: dosed: Glyoxylic acid monohydrate, 50 mg/kg, iv, Female, Harlan Sprague Dawley; remark: listed apart in the source
[11] = tested on: Rat; assay: concentration in plasma after dosing; settings: 14 min; dosed: Glyoxylic acid monohydrate; 50 mg/kg; iv; Male; Harlan Sprague Dawley
[12] = tested on: Rat; assay: concentration in plasma after dosing; settings: 11 min; dosed: Glyoxylic acid monohydrate; 50 mg/kg; iv; Female; Harlan Sprague Dawley; remark: listed apart in the source
[13] = tested on: Rat; assay: concentration in plasma after dosing; settings: dosed: Glyoxylic acid monohydrate, 50 mg/kg, iv, Harlan Sprague Dawley
[14] = tested on: Rat; assay: concentration in plasma after dosing; settings: dosed: Glyoxylic acid monohydrate, 50 mg/kg, iv, Female, Harlan Sprague Dawley; remark: listed apart in the source
[15] = tested on: Rat; assay: concentration in plasma after dosing; settings: dosed: Glyoxylic acid monohydrate, 50 mg/kg, iv, Female, Harlan Sprague Dawley; remark: listed apart in the source
[16] = tested on: Rat; assay: concentration in plasma after dosing; settings: dosed: Glyoxylic acid monohydrate, 50 mg/kg, iv, Male, Harlan Sprague Dawley; remark: listed apart in the source
[17] = tested on: Rat; assay: concentration in plasma after dosing; settings: dosed: Glyoxylic acid monohydrate, 50 mg/kg, iv, Female, Harlan Sprague Dawley; remark: listed apart in the source
[18] = tested on: Rat; assay: concentration in plasma after dosing; settings: dosed: Glyoxylic acid monohydrate, 50 mg/kg, iv, Female, Harlan Sprague Dawley; remark: listed apart in the source
[19] = tested on: Rat; assay: concentration in plasma after dosing; settings: dosed: Glyoxylic acid monohydrate, 50 mg/kg, iv, Female, Harlan Sprague Dawley; remark: listed apart in the source
[20] = tested on: Rat; assay: concentration in plasma after dosing; settings: dosed: Glyoxylic acid monohydrate, 50 mg/kg, iv, Female, Harlan Sprague Dawley; remark: listed apart in the source
[21] = tested on: human; assay: concentration in blood after dosing; settings: dosed: phenacetin, 1 g, oral, male
Method in brief: (§1)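 Concentration-versus-time or amount-versus-time points were compiled from published in vivo toxicokinetic studies and from two structured collections. The studies were found by PubMed searching, classifier screening and manual review. Points were mostly digitised from plot screenshots with WebPlotDigitizer, otherwise copied from tables, and kept in the reported units. Dose, route, subject details and medium were curated by hand from each paper, and sampling and analytical methods follow each source and were often unreported.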

[22] = tested on: human; assay: concentration in blood after dosing; settings: dosed: phenacetin, 250 mg, iv, male
Method in brief: as §1

[23] = tested on: rat; assay: concentration in plasma after dosing; settings: dosed: phenacetin, oral
[24] = tested on: human; assay: concentration in blood after dosing; settings: dosed: phenacetin, 250 mg, iv, male; remark: listed apart in the source
Method in brief: as §1

[25] = tested on: dog; assay: concentration in plasma after dosing; settings: dosed: phenacetin, 1 mg/kg, iv, duration: 5 min, male, beagle
Method in brief: as §1

[26] = tested on: human; assay: concentration in blood after dosing; settings: dosed: phenacetin, 250 mg, iv, male; remark: listed apart in the source
Method in brief: as §1

[27] = tested on: human; assay: concentration in blood after dosing; settings: 40 min; dosed: phenacetin; 0.25 g; oral; male
Method in brief: as §1

[28] = tested on: human; assay: concentration in blood after dosing; settings: dosed: phenacetin, 250 mg, iv, male; remark: listed apart in the source
Method in brief: as §1

[29] = tested on: human; assay: concentration in blood after dosing; settings: dosed: phenacetin, male
Method in brief: as §1

[30] = tested on: human; assay: concentration in blood after dosing; settings: dosed: phenacetin, 1 g, oral, male; remark: listed apart in the source
Method in brief: as §1

[31] = tested on: human; assay: concentration in blood after dosing; settings: dosed: phenacetin, 250 mg, iv, male; remark: listed apart in the source
Method in brief: as §1

O.O=CC(=O)O [Glyoxylic acid monohydrate]
Settings	concentration in plasma [µg/mL]
[1], 0.5 h	2.85
[1], 8 min	15.8
[4], 8 min	15.8
[4], 22 min	3.9
[5], 0.5 h	3.38
[5], 11 min	11.9
[6], 0.3 h	5.27
[6], 5 min	26.2
[7], 0.3 h	5.91
[7], 2 min	92.9
[8], 0.3 h	6.32
[8], 5 min	34.2
[9], 5 min	28.6
[9], 22 min	3.85
[10], 2 min	99
[10], 14 min	6.24
[14], 0.3 h	3.38
[14], 2 min	70.1
[15], 8 min	17.4
[15], 22 min	4.56
[16], 2 min	66.1
[16], 14 min	5.25
[17], 0.5 h	2.82
[17], 8 min	16.9
[18], 5 min	27.7
[18], 22 min	3.86
[19], 0.5 h	2.69
[19], 11 min	10.7
[20], 0.5 h	3.36
[20], 8 min	14.7

Settings	concentration in plasma [µg/mL]
[2]	8.37
[3]	11.6
[11]	7.68
[12]	9.56

concentration in plasma [µg/mL], [13]
Settings	0.3 h	2 min	5 min	8 min	11 min	14 min	22 min
Female	4.38	102	24	10.1	11.3	8.04	3.6
Male	4.85	63.1	29.8	–	9.01	8.39	4.09

CCOc1ccc(NC(C)=O)cc1 [phenacetin]
Settings	concentration in blood [µg/mL]	concentration in plasma [µg/mL]
[21], 4 h	2.12	–
[21], 5 h	0.67	–
[22], 1 h	1.54	–
[22], 1.5 h	1.01	–
[22], 2 h	0.69	–
[22], 3 h	0.18	–
[22], 10 min	3.42	–
[22], 20 min	2.62	–
[22], 40 min	1.89	–
[24], 1 h	0.92	–
[24], 1.5 h	0.82	–
[24], 2 h	0.59	–
[24], 3 h	0.33	–
[24], 4 h	0.15	–
[24], 10 min	3.06	–
[24], 20 min	2.09	–
[24], 40 min	1.18	–
[25], 0.2422 h	–	1.25
[25], 0.3263 h	–	0.884
[25], 0.4969 h	–	0.529
[25], 1.165 h	–	0.136
[25], 1.67 h	–	0.0634
[25], 2.162 h	–	0.0324
[25], 3.172 h	–	0.0135
[26], 1 h	0.74	–
[26], 1.5 h	0.31	–
[26], 2 h	0.19	–
[26], 3 h	0.08	–
[26], 10 min	2.92	–
[26], 20 min	1.91	–
[26], 40 min	1.09	–
[28], 1 h	0.64	–
[28], 1.5 h	0.46	–
[28], 2 h	0.43	–
[28], 3 h	0.22	–
[28], 10 min	2.61	–
[28], 20 min	1.77	–
[28], 40 min	0.94	–
[30], 1 h	4.6	–
[30], 1.5 h	1.22	–
[30], 2 h	0.75	–
[30], 3 h	0.36	–
[30], 4 h	0.33	–
[30], 5 h	0.19	–
[30], 20 min	0.3	–
[30], 40 min	4.51	–
[31], 1 h	0.66	–
[31], 1.5 h	0.5	–
[31], 2 h	0.21	–
[31], 3 h	0.08	–
[31], 10 min	1.86	–
[31], 20 min	1.08	–
[31], 40 min	0.98	–

[23], male, Sprague Dawley
Settings	concentration in plasma [µg/mL]
0.1117 h, 360 mg/kg	14.5
0.193 h, 360 mg/kg	24.3
0.249 h, 10 mg/kg	2.91
0.2743 h, 360 mg/kg	30.3
0.5079 h, 360 mg/kg	28.5
0.772 h, 360 mg/kg	25.5
0.9929 h, 10 mg/kg	0.193
1.006 h, 360 mg/kg	23.9
1.524 h, 360 mg/kg	14.3
1.985 h, 10 mg/kg	0.0343
2.022 h, 360 mg/kg	11.3
3.99 h, 10 mg/kg	0.0129
4.033 h, 360 mg/kg	4.51
5.995 h, 10 mg/kg	0.00858
7.985 h, 10 mg/kg	0.00858
8.005 h, 360 mg/kg	0.913
11.99 h, 360 mg/kg	0.171
268 s, 10 mg/kg	0.893

Settings	concentration in blood [µg/mL]	concentration in plasma [µM]
[23], 0.25 h, 250 mg/kg, Wistar	–	129
[23], 0.5 h, 250 mg/kg, Wistar	–	105
[23], 1 h, 250 mg/kg, Wistar	–	92.6
[23], 2 h, 250 mg/kg, Wistar	–	11.5
[23], 3 h, 250 mg/kg, Wistar	–	1.59
[29], 1 h, 0.25 g, oral	0.18	–
[29], 1 h, 1 g, oral	2.75	–
[29], 1 h, 250 mg, iv	0.67	–
[29], 1.5 h, 1 g, oral	3.36	–
[29], 1.5 h, 250 mg, iv	0.51	–
[29], 2 h, 1 g, oral	1.88	–
[29], 2 h, 250 mg, iv	0.37	–
[29], 3 h, 1 g, oral	0.82	–
[29], 3 h, 250 mg, iv	0.24	–
[29], 4 h, 1 g, oral	0.53	–
[29], 4 h, 250 mg, iv	0.13	–
[29], 5 h, 1 g, oral	0.41	–
[29], 10 min, 250 mg, iv	2.67	–
[29], 20 min, 0.25 g, oral	0.34	–
[29], 20 min, 250 mg, iv	1.26	–
[29], 40 min, 0.25 g, oral	0.31	–
[29], 40 min, 250 mg, iv	0.91	–

Settings	concentration in blood [µg/mL]
[27]	0.23

Source: EPA's CvTdb concentration-time database
